The assay deals with T1, GluRδ2^Lc D742A (Rattus norvegicus, UniProt Q63226, A654T/D742A).
T1 sequence (Q63226 24-1007 A654T/D742A): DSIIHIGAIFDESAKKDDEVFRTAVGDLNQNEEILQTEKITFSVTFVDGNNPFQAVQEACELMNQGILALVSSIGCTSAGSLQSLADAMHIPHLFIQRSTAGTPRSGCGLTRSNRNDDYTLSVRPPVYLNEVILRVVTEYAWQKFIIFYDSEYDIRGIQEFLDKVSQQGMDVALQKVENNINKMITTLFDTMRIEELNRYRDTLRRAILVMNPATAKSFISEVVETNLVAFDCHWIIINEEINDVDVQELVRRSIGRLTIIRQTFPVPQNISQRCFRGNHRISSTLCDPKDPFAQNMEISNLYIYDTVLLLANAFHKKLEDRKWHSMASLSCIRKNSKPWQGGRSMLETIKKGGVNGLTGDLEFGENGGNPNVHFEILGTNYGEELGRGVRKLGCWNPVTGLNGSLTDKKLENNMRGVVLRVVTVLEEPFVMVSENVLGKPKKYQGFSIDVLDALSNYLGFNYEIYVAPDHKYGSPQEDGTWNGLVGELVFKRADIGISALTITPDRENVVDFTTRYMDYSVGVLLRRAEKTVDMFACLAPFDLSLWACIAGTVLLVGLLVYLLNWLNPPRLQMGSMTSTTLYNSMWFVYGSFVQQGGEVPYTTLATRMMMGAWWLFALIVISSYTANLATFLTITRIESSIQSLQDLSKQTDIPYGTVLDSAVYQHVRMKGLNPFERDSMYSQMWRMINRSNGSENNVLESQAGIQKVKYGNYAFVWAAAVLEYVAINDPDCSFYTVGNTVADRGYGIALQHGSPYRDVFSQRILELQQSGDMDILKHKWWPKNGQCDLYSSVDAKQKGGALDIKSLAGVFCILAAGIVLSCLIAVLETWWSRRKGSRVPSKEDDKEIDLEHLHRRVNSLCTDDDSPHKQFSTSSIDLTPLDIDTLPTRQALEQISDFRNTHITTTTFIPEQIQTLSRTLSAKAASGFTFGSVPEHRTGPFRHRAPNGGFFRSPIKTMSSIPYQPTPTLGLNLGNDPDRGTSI
As to the kind of experiment: Two-electrode voltage-clamp recordings in Xenopus oocytes, GluRδ2^Lc D742A. In kind it is cell-based. The conditions noted are these: 3 mM Ca^2+; baseline spontaneously active current; ± SEM. The method, boiled down:
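Oocytes expressing the Lc mutant were kept in 25 μM NASP to prevent cytotoxicity. Two-electrode voltage clamp at −40 mV and 23°C, 24–72 h after cRNA injection. Bath: 90 mM NaCl, 3 mM KCl, 0.5 mM BaCl2, 10 mM HEPES, pH 7.6. Choline or NMDG chloride balanced Cl− and osmolarity. Values are fold increase over the Ca2+-free spontaneously active baseline on applying 3 mM Ca2+, given as mean ± SEM over oocytes.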

From publication PMC2806602 (The Journal of neuroscience : the official journal of the …, 2009) come the findings set out here.

As to `[Ca+2]` [Ca^2+, calcium], the “Ca^2+ potentiation (relative to baseline)” value is listed as 3.5 ± 0.11 fold.
